Data set [1] has as its target T1, Sodium- and chloride-dependent GABA transporter 1 (Mus musculus, UniProt P31648). Nature of the data set: Inhibition of mouse GAT1 expressed in HEK293 cells assessed as reduction in [3H]GABA uptake preincubated cells with photoirradiated compound for 25 mins followed by [3H]GABA addition measured after 4 mins by liquid scintillation counting method. It is filed as cell-based. The essentials:
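HEK293 cells stably expressing the mouse GAT subtype (about 200000 cells) preincubated with compound for 25 min at 25 °C in the dark with shaking. Then 8 nM [3H]GABA plus 32 nM unlabeled GABA (final) added for 4 min. Stopped by filtration; filter radioactivity by scintillation counting. Photoisomerized 10 mM DMSO-d6 stocks (photostationary state, Z/E ratio by 1H NMR) diluted protected from light; non-irradiated stock tested in parallel.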

A short description of data set [2]: Half life of thermal relaxation of compound in DMSO-d6 using photoirradiated compound by 1H NMR method. It counts as physicochemical. In a few lines: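 Irradiated to photostationary state as 10 mM stock in DMSO-d6 (1 mL, within 10 min); 1H NMR spectra recorded starting immediately after irradiation. Z/E fraction α from spectra plotted against time, fit to a single exponential to give half-life; 25 °C.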

The nature of data set [3]: Half life of thermal relaxation of compound in pH 7.4 DMSO-d6/phosphate-buffer using photoirradiated compound at 50 uM incubated in dark by UV/vis-spectroscopy. The note with it: pH 7.4, 50 µM. It is filed as physicochemical.
Data set [4] concerns the target T1, Sodium- and chloride-dependent GABA transporter 1. In words: Inhibition of mouse GAT1 assessed as reduction in GABA uptake using photoirradiated compound. The essentials:
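A 10 mM DMSO-d6 stock was irradiated to its photostationary state: 350 nm Rayonet for diphenyldiazenes, 375 nm LED for naphthylphenyldiazenes. (Z)/(E) ratio was checked by 1H NMR, and dilutions were made protected from light. mGAT1-HEK293 cells were preincubated 25 min at 25 °C in the dark, then given 4 min uptake of 8 nM [3H]GABA plus 32 nM GABA. Filtration and scintillation counting gave pIC50.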

For data set [5] the target is unchanged. Nature of the data set: Inhibition of mouse GAT1 assessed as reduction in GABA uptake.

Each structure is given as a SMILES string. pIC50: −log10 of the molar value.

For the compound `O=C(O)C1CCCN(CCC#Cc2cccc(N=Nc3ccccc3)c2)C1` (mixture of isomers), the pIC50 in data set [1] is 6.05. Besides, the results for the t1/2 in data set [2] and in data set [3] were 15 days and 22 days, respectively.

For `O=C(O)[C@@H]1CCCN(CCOCCc2cccc(N=Nc3cccc4ccccc34)c2)C1` (mixture of isomers), the pIC50 in data set [4] is 5.78; in data set [5], 6.39.

The values are drawn from ChEMBL document CHEMBL4130630 (J Med Chem, 2018).
